ChEMBL document CHEMBL3856209, “Novel pyrazolopyridine derivatives as potential angiogenesis inhibitors: Synthesis, biological evaluation and transcriptome-based mechanistic analysis” (Eur J Med Chem, 2016)
The source made the active and inactive calls. No cut-off for these calls is given here.

What was measured:
HUVEC [1] = test: Effect on RHOB gene expression in serum-starved HUVEC after 6 hrs by microarray analysis relative to control; format: functional, Homo sapiens
HUVEC [2] = test: Effect on PNISR gene expression in serum-starved HUVEC after 24 hrs by microarray analysis relative to control; format: functional, Homo sapiens
How it was run: (§1)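 Serum-starved confluent HUVEC (pooled from 3–5 donors, passage ≤4) were treated with 2 μM compound or vehicle in 2.5% FBS for 6 h or 24 h, and total RNA was isolated. Hybridization was on Illumina Human-HT12. Data were processed with bgAdjust, vst and rsn normalization. Changes versus DMSO were called by moderated paired t-test at p < 0.05 and |log2 fold change| > 0.5.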

HUVEC [3] = test: Effect on RHOB gene expression in serum-starved HUVEC after 24 hrs by microarray analysis relative to control; format: functional, Homo sapiens
HUVEC [4] = test: Effect on MAP1B gene expression in serum-starved HUVEC after 6 hrs by microarray analysis relative to control; format: functional, Homo sapiens; how it was run: as §1
HUVEC [5] = test: Effect on ZAK gene expression in serum-starved HUVEC after 6 hrs by microarray analysis relative to control; format: functional, Homo sapiens
HUVEC [6] = test: Effect on FILIP1L gene expression in serum-starved HUVEC after 24 hrs by microarray analysis relative to control; format: functional, Homo sapiens
How it was run: (§2)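 Confluent, serum-starved HUVEC (pooled from 3–5 donors, passage ≤4) treated with 2 μM compound or vehicle with 2.5% FBS for 6 h or 24 h. Total RNA hybridized to Illumina Human-HT12 arrays. Data were background-corrected, vst-transformed and rsn-normalized. Hits called by moderated paired t-test versus DMSO-treated cells, p < 0.05 and log2 fold change >|0.5|.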

[7] = Downregulation of UBE2C gene expression in serum-starved HUVEC at 2 uM after 24 hrs by qRT-PCR analysis; format: functional, cell-based; details: Homo sapiens
How it was run: (§3)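 Serum-starved confluent HUVEC treated with 2 μM compound or vehicle in 2.5% FBS for 24 h. Total RNA isolated and qRT-PCR run in triplicate (95 °C 5 min; 40 cycles of 95 °C 5 s, 58 °C 20 s, 72 °C 5 s), normalized to RPS18S. Fold change vs control, n = 3.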

HUVEC [8] = test: Effect on ATP1B1 gene expression in serum-starved HUVEC after 6 hrs by microarray analysis relative to control; format: functional, Homo sapiens
How it was run: (§4)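 Serum-starved confluent HUVEC treated with 2 μM compound or DMSO in 2.5% FBS for 6 h or 24 h; RNA hybridized to Illumina Human-HT12 arrays. Data background-corrected, vst-transformed and rsn-normalized. Differential probes called by moderated paired t-test (limma) at p < 0.05 and log2 fold change >|0.5| vs DMSO.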

HUVEC [9] = test: Effect on ANGPT2 gene expression in serum-starved HUVEC after 6 hrs by microarray analysis relative to control; format: functional, Homo sapiens; how it was run: as §4
HUVEC [10] = test: Effect on HAVCR2 gene expression in serum-starved HUVEC after 6 hrs by microarray analysis relative to control; format: functional, Homo sapiens
How it was run: (§5)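 Confluent serum-starved HUVEC (primary, pooled from 3–5 donors, passage ≤4) treated with 2 μM compound or DMSO vehicle in 2.5% FBS for 6 h or 24 h. Total RNA hybridized to Illumina Human-HT12 arrays, background-corrected, vst-transformed and rsn-normalized. Differential expression versus DMSO by moderated paired t-test (p < 0.05, |log2 fold change| > 0.5).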

HUVEC [11] = test: Effect on SMC4 gene expression in serum-starved HUVEC after 24 hrs by microarray analysis relative to control; format: functional, Homo sapiens
HUVEC [12] = test: Effect on CXCR4 gene expression in serum-starved HUVEC after 24 hrs by microarray analysis relative to control; format: functional, Homo sapiens; how it was run: as §5
HUVEC [13] = test: Effect on CCL8 gene expression in serum-starved HUVEC after 24 hrs by microarray analysis relative to control; format: functional, Homo sapiens; how it was run: as §5
HUVEC [14] = test: Effect on HLA-DRB4 gene expression in serum-starved HUVEC after 24 hrs by microarray analysis relative to control; format: functional, Homo sapiens
HUVEC [15] = test: Effect on EGR1 gene expression in serum-starved HUVEC after 24 hrs by microarray analysis relative to control; format: functional, Homo sapiens; how it was run: as §2
HUVEC [16] = test: Effect on ACAT2 gene expression in serum-starved HUVEC after 24 hrs by microarray analysis relative to control; format: functional, Homo sapiens; how it was run: as §4
HUVEC [17] = test: Effect on HECW2 gene expression in serum-starved HUVEC after 6 hrs by microarray analysis relative to control; format: functional, Homo sapiens; how it was run: as §2
HUVEC [18] = test: Effect on UBE2J1 gene expression in serum-starved HUVEC after 6 hrs by microarray analysis relative to control; format: functional, Homo sapiens
HUVEC [19] = test: Effect on CD68 gene expression in serum-starved HUVEC after 6 hrs by microarray analysis relative to control; format: functional, Homo sapiens; how it was run: as §4
HUVEC [20] = test: Effect on GLIPR1 gene expression in serum-starved HUVEC after 6 hrs by microarray analysis relative to control; format: functional, Homo sapiens; how it was run: as §2
HUVEC [21] = test: Effect on FAM212A gene expression in serum-starved HUVEC after 6 hrs by microarray analysis relative to control; format: functional, Homo sapiens; how it was run: as §5
HUVEC [22] = test: Effect on SCD gene expression in serum-starved HUVEC after 6 hrs by microarray analysis relative to control; format: functional, Homo sapiens
HUVEC [23] = test: Effect on MVD gene expression in serum-starved HUVEC after 6 hrs by microarray analysis relative to control; format: functional, Homo sapiens; how it was run: as §1
HUVEC [24] = test: Effect on KIF11 gene expression in serum-starved HUVEC after 6 hrs by microarray analysis relative to control; format: functional, Homo sapiens; how it was run: as §2
HUVEC [25] = test: Effect on HMGCR gene expression in serum-starved HUVEC after 6 hrs by microarray analysis relative to control; format: functional, Homo sapiens; how it was run: as §2
HUVEC [26] = test: Effect on CD68 gene expression in serum-starved HUVEC after 24 hrs by microarray analysis relative to control; format: functional, Homo sapiens; how it was run: as §4
HUVEC [27] = test: Effect on ASAP1 gene expression in serum-starved HUVEC after 6 hrs by microarray analysis relative to control; format: functional, Homo sapiens; how it was run: as §5
[28] = Downregulation of CDC20 gene expression in serum-starved HUVEC at 2 uM after 24 hrs by qRT-PCR analysis; format: functional, cell-based; details: Homo sapiens; how it was run: as §3
HUVEC [29] = test: Effect on INSIG1 gene expression in serum-starved HUVEC after 6 hrs by microarray analysis relative to control; format: functional, Homo sapiens; how it was run: as §2
HUVEC [30] = test: Effect on HAVCR2 gene expression in serum-starved HUVEC after 24 hrs by microarray analysis relative to control; format: functional, Homo sapiens; how it was run: as §5
HUVEC [31] = test: Effect on TUBB4B gene expression in serum-starved HUVEC after 6 hrs by microarray analysis relative to control; format: functional, Homo sapiens
HUVEC [32] = test: Effect on TYMS gene expression in serum-starved HUVEC after 6 hrs by microarray analysis relative to control; format: functional, Homo sapiens
HUVEC [33] = test: Effect on HJURP gene expression in serum-starved HUVEC after 6 hrs by microarray analysis relative to control; format: functional, Homo sapiens
HUVEC [34] = test: Effect on SQLE gene expression in serum-starved HUVEC after 24 hrs by microarray analysis relative to control; format: functional, Homo sapiens
HUVEC [35] = test: Effect on LSS gene expression in serum-starved HUVEC after 6 hrs by microarray analysis relative to control; format: functional, Homo sapiens
HUVEC [36] = test: Effect on GANAB gene expression in serum-starved HUVEC after 24 hrs by microarray analysis relative to control; format: functional, Homo sapiens; how it was run: as §2
HUVEC [37] = test: Effect on MIR181A2HG gene expression in serum-starved HUVEC after 6 hrs by microarray analysis relative to control; format: functional, Homo sapiens; how it was run: as §1
HUVEC [38] = test: Effect on RETSAT gene expression in serum-starved HUVEC after 6 hrs by microarray analysis relative to control; format: functional, Homo sapiens

SMILES: COc1ccc(Cn2nc(-c3ccccc3)c3cc(Cl)nc(N4CCNCC4)c32)cc1
- log2FC (HUVEC [1]): -0.225
- log2FC (HUVEC [2]): 0.0521
- log2FC (HUVEC [3]): 0.5108
- fold change (FC) (HUVEC [4]): 0.5859
- log2FC (HUVEC [5]): 0.5589
- log2FC (HUVEC [6]): 0.0497

SMILES: COc1ccc(Cn2nc(-c3ccccc3)c3cc(Nc4ccc(N5CCN(C)CC5)cc4)nc(N4CCN(C)CC4)c32)cc1
- Activity [7]: Active
- fold change (FC) (HUVEC [8]): 0.237
- fold change (FC) (HUVEC [9]): 0.2528
- fold change (FC) (HUVEC [10]): 0.9139
- log2FC (HUVEC [11]): -0.5117
- fold change (FC) (HUVEC [12]): 0.6553
- fold change (FC) (HUVEC [13]): -0.7427
- log2FC (HUVEC [14]): -0.7509
- log2FC (HUVEC [15]): 0.5707
- log2FC (HUVEC [16]): 1.8135
- fold change (FC) (HUVEC [17]): 0.4559
- log2FC (HUVEC [18]): 0.4634
- fold change (FC) (HUVEC [19]): 0.5187
- fold change (FC) (HUVEC [20]): 0.1533
- fold change (FC) (HUVEC [21]): 0.129
- log2FC (HUVEC [22]): 0.7444
- fold change (FC) (HUVEC [23]): 0.3962
- fold change (FC) (HUVEC [24]): 0.073
- fold change (FC) (HUVEC [25]): 1.0317
- log2FC (HUVEC [26]): -0.8363
- fold change (FC) (HUVEC [27]): 0.6103
- Activity [28]: Active
- fold change (FC) (HUVEC [29]): 1.0454
- fold change (FC) (HUVEC [30]): -0.7422
- fold change (FC) (HUVEC [31]): -0.206
- log2FC (HUVEC [32]): -0.1879
- fold change (FC) (HUVEC [33]): -0.1528
- log2FC (HUVEC [34]): 1.0535 - 1.1624
- fold change (FC) (HUVEC [35]): 0.4912

SMILES: COc1ccc(Cn2nc(-c3ccccc3)c3cc(Nc4ccc(N5CCN(C)CC5)cc4)nc(N4CCNCC4)c32)cc1
- log2FC (HUVEC [36]): -0.5222
- log2FC (HUVEC [37]): -0.0835
- log2FC (HUVEC [38]): 0.0844
